According to BindingDB's records for doi:10.1021/jm301749y (University of North Carolina at Chapel Hill, 2013):

Target: T1, C-C chemokine receptor type 4 (Homo sapiens, UniProt P51679)
T1 sequence (P51679 whole entry): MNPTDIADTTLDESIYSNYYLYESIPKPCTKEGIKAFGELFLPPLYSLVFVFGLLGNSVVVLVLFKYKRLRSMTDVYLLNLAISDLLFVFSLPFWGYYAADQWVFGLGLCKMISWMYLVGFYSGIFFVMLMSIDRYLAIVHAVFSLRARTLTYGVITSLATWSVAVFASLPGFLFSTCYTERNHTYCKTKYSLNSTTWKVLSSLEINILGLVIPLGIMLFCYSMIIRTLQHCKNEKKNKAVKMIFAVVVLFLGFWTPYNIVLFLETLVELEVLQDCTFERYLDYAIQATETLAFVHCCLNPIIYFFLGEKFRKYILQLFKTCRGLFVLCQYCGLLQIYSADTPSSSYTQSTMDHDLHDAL
Experiment: Inverse agonist activity at CCR4 in human HTLA cells assessed as depression of basal activity incubated for 20 mins by beta arrestin-recruitment mediated luciferase reporter gene assay in absence of CCL22
How it was run: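 Transfected HTLA β-arrestin2-TEV/tTA-luciferase cells expressing CCR4, in serum-free DMEM, treated with compound dilutions in HBSS/20 mM HEPES pH 7.4 without CCL22 agonist; luciferase luminescence read on day 4; basal signal depression plotted as concentration-response curves.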

CCC(C)n1ncn(-c2ccc(N3CCN(c4ccc(OC[C@H]5CO[C@](Cn6cncn6)(c6ccc(Cl)cc6Cl)O5)cc4)CC3)cc2)c1=O (stereo partly specified) [Oriconazole]
IC50: 200 nM
